Source: ChEMBL document CHEMBL1125185, “Nonpeptide angiotensin II receptor antagonists: the discovery of a series of N-(biphenylylmethyl)imidazoles as potent, orally active antihypertensives” (J Med Chem, 1991)
Activity calls are given as the source filed them. The calls are words filed in the database; no cut-off is given here.

What was measured:
[1] = tested on: Rattus norvegicus; assay: Blood pressure lowering activity in renal hypertensive rats after peroral administration; Inactive indicates fail to cause significant drop in blood pressure even at 100 mg/kg (in vivo); type: functional, organism-based; design: dose 100 mg/kg
How it was run: (§1)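 Conscious male Sprague-Dawley CD rats, six days after left renal artery ligation and with jugular and carotid cannulae, were dosed by oral gavage at 1-100 mg/kg (4-6 rats/dose). Mean arterial pressure was monitored for 3 h.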

[2] = target: T1, Angiotensin II receptor (Rattus norvegicus, UniProt P29089+P25095+P35351); assay: Inhibition of radioligand [3H]angiotensin II binding to angiotensin II receptor of rat adrenal cortical membrane
T1 sequence (P29089 whole entry): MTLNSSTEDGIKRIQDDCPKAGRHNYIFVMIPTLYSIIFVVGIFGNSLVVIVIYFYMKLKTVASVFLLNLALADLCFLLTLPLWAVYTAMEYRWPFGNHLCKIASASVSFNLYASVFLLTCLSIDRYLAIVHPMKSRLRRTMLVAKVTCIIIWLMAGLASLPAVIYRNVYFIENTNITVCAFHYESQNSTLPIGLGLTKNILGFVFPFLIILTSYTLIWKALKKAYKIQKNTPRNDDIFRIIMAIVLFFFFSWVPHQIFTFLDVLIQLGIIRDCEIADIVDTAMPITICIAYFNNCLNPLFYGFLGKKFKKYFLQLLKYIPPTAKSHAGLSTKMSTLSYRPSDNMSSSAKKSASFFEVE
T1 sequence (P25095 whole entry): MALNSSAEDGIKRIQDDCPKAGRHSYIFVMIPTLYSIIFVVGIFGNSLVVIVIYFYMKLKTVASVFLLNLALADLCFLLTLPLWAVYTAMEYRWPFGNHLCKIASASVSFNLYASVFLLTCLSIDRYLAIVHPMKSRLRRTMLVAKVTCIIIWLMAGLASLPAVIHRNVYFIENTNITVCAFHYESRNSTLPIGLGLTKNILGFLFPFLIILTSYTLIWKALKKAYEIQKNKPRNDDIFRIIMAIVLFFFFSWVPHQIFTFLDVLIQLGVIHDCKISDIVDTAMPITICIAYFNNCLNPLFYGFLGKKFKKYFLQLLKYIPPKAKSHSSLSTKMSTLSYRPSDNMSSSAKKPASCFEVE
T1 sequence (P35351 whole entry): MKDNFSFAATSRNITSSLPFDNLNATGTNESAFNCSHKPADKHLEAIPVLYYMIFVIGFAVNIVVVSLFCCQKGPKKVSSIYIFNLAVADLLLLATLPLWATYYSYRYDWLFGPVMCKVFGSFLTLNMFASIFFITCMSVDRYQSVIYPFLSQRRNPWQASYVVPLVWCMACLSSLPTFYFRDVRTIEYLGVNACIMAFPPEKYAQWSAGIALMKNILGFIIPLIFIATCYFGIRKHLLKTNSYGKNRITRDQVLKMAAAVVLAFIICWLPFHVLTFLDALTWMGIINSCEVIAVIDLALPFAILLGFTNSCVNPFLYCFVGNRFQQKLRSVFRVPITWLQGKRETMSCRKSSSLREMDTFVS
How it was run: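 Rat adrenal cortical microsomes came from male Sprague-Dawley CD rats (300-400 g) and were prepared at 4 °C in sucrose/EDTA/Tris pH 7.4. Samples were filtered and counted, in duplicate. Specific binding was defined with 1 µM unlabeled AII. IC50 was taken from the linear portion of the displacement curve.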

[3] = tested on: Rattus norvegicus; assay: Blood pressure lowering activity in renal hypertensive rats after intravenous administration; type: functional
How it was run: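 Male Sprague-Dawley CD rats had the left renal artery ligated under hexobarbital (100 mg/kg ip). Six days later the jugular vein and carotid artery were cannulated under hexobarbital (90 mg/kg ip). Compound was given intravenously to the conscious hypertensive rats while mean arterial pressure was recorded.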

[4] = tested on: Rattus norvegicus; assay: Blood pressure lowering activity in renal hypertensive rats after peroral administration; type: functional; how it was run: as §1
[5] = Ionization constant for the compound; type: physicochemical, Rattus norvegicus

For CCCCc1nc(Cl)c(CNC(=O)Nc2cccc3ccccc23)n1Cc1ccc(-c2ccccc2C(=O)O)cc1, the Activity [1] was “inactive”, the IC50 [2] was 3000 nM and the Activity [3] was 10 mg/kg.
Compound CCCCc1nc(Cl)c(CO)n1Cc1ccc(-c2ccccc2-c2[nH]nnc2C#N)cc1 has an IC50 [2] of 280 nM, an Activity [3] greater than 1 mg/kg and an Activity [4] greater than 10 mg/kg.
Work on CCCCc1nc(Cl)c(CO)n1Cc1ccc(-c2ccccc2-c2[nH]nnc2C(=O)OC)cc1 yielded a pKa [5] of 7, an IC50 [2] of 260 nM and an Activity [3] greater than 1 mg/kg. It also gave an Activity [4] greater than 10 mg/kg.
With CCCCc1nc(Cl)c(CO)n1Cc1ccc(-c2ccccc2NC(=O)C(F)(F)F)cc1 the Activity [1] was “inactive”, the pKa [5] was 9.5 and the Activity [3] was 10 mg/kg.
Work on CCCCc1nc(Cl)c(CO)n1Cc1ccc(-c2ccccc2-c2n[nH]c(C(F)(F)F)n2)cc1 yielded an IC50 [2] of 370 nM, an Activity [3] of 1 mg/kg and an Activity [4] of 10 mg/kg.
Compound CCCCc1nc(Cl)c(CNC(=O)OC)n1Cc1ccc(-c2ccccc2C(=O)O)cc1 has an IC50 [2] of 250 nM, an Activity [3] of 3 mg/kg and an Activity [4] of 30 mg/kg.
CCCCc1nc(Cl)c(COC)n1Cc1ccc(-c2ccccc2C(=O)O)cc1 showed a pKa [5] of 5, an Activity [3] of 10 mg/kg and an Activity [4] of 100 mg/kg.
In the case of CCCCc1nc([N+](=O)[O-])c(CO)n1Cc1ccc(-c2ccccc2C(=O)O)cc1, the Activity [1] is reported as “inactive”, the IC50 [2] is reported as 260 nM and the Activity [3] is reported as 10 mg/kg.
CCCCc1nc(Cl)c(COC)n1Cc1ccc(-c2ccccc2NS(=O)(=O)C(F)(F)F)cc1 gave a pKa [5] of 4.5, an Activity [3] of 10 mg/kg and an Activity [4] of 100 mg/kg.
In the case of CCCCc1nc(Cl)c(CNC(=O)NC)n1Cc1ccc(-c2ccccc2C(=O)O)cc1, the Activity [1] is reported as “inactive”, the IC50 [2] is reported as 240 nM and the Activity [3] is reported as 10 mg/kg.
CCCCc1nc(Cl)c(COC)n1Cc1ccc(-c2ccccc2C(=O)Nc2nn[nH]n2)cc1 gave an Activity [3] of 10 mg/kg.
In the case of CCCCc1nc(Cl)c(/C=N/NS(=O)(=O)c2ccccc2)n1Cc1ccc(-c2ccccc2-c2nn[nH]n2)cc1, the IC50 [2] is reported as 660 nM, the Activity [3] is reported as 3 mg/kg and the Activity [4] is reported as 30 mg/kg.
In the case of CCCCc1nc(Cl)c(COC(C)=O)n1Cc1ccc(-c2ccccc2C(=O)O)cc1, the Activity [3] is reported as 10 mg/kg and the Activity [4] is reported as 100 mg/kg.
In the case of CCCCc1nc(Cl)c(CN)n1Cc1ccc(-c2ccccc2C(=O)O)cc1, the IC50 [2] is reported as 3200 nM.
Work on O=C(O)c1ccccc1-c1ccc(Cn2c(-c3ccccc3)nc(Cl)c2CO)cc1 yielded an Activity [3] of 10 mg/kg and an Activity [4] of 100 mg/kg.
In the case of CCCCCCc1nc(Cl)c(CO)n1Cc1ccc(-c2ccccc2C(=O)O)cc1, the Activity [1] is reported as “inactive” and the Activity [3] is reported as 10 mg/kg.
Work on CCCCc1nc(C(F)(F)F)c(CO)n1Cc1ccc(-c2ccccc2C(=O)O)cc1 yielded an IC50 [2] of 62 nM, an Activity [3] of 3 mg/kg and an Activity [4] of 30 mg/kg.
In the case of CCCCCc1nc(Cl)c(CO)n1Cc1ccc(-c2ccccc2C(=O)O)cc1, the IC50 [2] is reported as 980 nM, the Activity [3] is reported as 3 mg/kg and the Activity [4] is reported as 30 mg/kg.
CCCCc1nc(Cl)c(COC)n1Cc1ccc(-c2ccccc2Cc2nnn[nH]2)cc1 gave an IC50 [2] of 300 nM, an Activity [3] of 10 mg/kg and an Activity [4] of 100 mg/kg.
Work on CCCCc1nc(Cl)c(C=O)n1Cc1ccc(-c2ccccc2-c2nn[nH]n2)cc1 yielded an IC50 [2] of 20 nM, an Activity [3] of 0.3 mg/kg and an Activity [4] of 3 mg/kg.
CCCCc1nc(Br)c(CO)n1Cc1ccc(-c2ccccc2C(=O)O)cc1 showed an IC50 [2] of 90 nM, an Activity [3] of 3 mg/kg and an Activity [4] of 30 mg/kg.
CCCCc1nc(I)c(CO)n1Cc1ccc(-c2ccccc2C(=O)O)cc1 gave an IC50 [2] of 61 nM, an Activity [3] of 10 mg/kg and an Activity [4] of 100 mg/kg.
Compound CCCCc1nc(Cl)c(CO)n1Cc1ccc(-c2cccc(C(=O)O)c2)cc1 has an Activity [3] of 45 mg/kg and an Activity [4] of 100 mg/kg.
Compound CCCCc1nc(Cl)c(CO)n1Cc1ccc(-c2cccc(C)c2C(=O)O)cc1 has an IC50 [2] of 1900 nM, an Activity [3] of 3 mg/kg and an Activity [4] of 10 mg/kg.
For CCCCc1nc(I)c(CO)n1Cc1ccc(-c2ccccc2-c2nn[nH]n2)cc1, the Activity [3] was 1 mg/kg and the Activity [4] was 10 mg/kg.
Compound C=CCOC(=O)NCc1c(Cl)nc(CCCC)n1Cc1ccc(-c2ccccc2C(=O)O)cc1 has an IC50 [2] of 390 nM, an Activity [3] of 10 mg/kg and an Activity [4] of 100 mg/kg.
For CCCCc1nc(Cl)c(CNC(=O)OC)n1Cc1ccc(-c2ccccc2-c2nn[nH]n2)cc1, the IC50 [2] was 60 nM, the Activity [3] was 1 mg/kg and the Activity [4] was greater than 10 mg/kg.
For CCCCc1nc(Cl)c(C(=O)OC)n1Cc1ccc(-c2ccccc2C(=O)O)cc1, the IC50 [2] was 340 nM, the Activity [3] was 10 mg/kg and the Activity [4] was 100 mg/kg.
CCCCc1nc(Cl)c(CO)n1Cc1ccc(-c2ccccc2C(N)=O)cc1 gave an IC50 [2] of 35000 nM.
For CCc1nc(Cl)c(CO)n1Cc1ccc(-c2ccccc2C(=O)O)cc1, the IC50 [2] was 1700 nM, the Activity [3] was 10 mg/kg and the Activity [4] was 100 mg/kg.
Compound CCCCc1nc(Cl)c(CO)n1Cc1ccc(-c2c(OC)cccc2C(=O)O)cc1 has an IC50 [2] of 3000 nM, an Activity [3] of 10 mg/kg and an Activity [4] of 100 mg/kg.
Work on CCCCc1nc(Cl)c(/C=N/NC2=NCCN2)n1Cc1ccc(-c2ccccc2-c2nn[nH]n2)cc1 yielded an IC50 [2] of 290 nM, an Activity [3] of 3 mg/kg and an Activity [4] of 30 mg/kg.
For CCCc1nc(Cl)c(CO)n1Cc1ccc(-c2ccccc2C(=O)O)cc1, the IC50 [2] was 160 nM, the Activity [3] was 3 mg/kg and the Activity [4] was 30 mg/kg.
CCCCc1nc(Cl)c(C(=O)N(C)C)n1Cc1ccc(-c2ccccc2C(=O)O)cc1 showed an IC50 [2] of 1300 nM, an Activity [3] of 10 mg/kg and an Activity [4] of 10 mg/kg.
In the case of CCCCc1nc(Cl)c(C(N)=O)n1Cc1ccc(-c2ccccc2C(=O)O)cc1, the IC50 [2] is reported as 150 nM, the Activity [3] is reported as 10 mg/kg and the Activity [4] is reported as 100 mg/kg.
In the case of CCCCc1ncc(CO)n1Cc1ccc(-c2ccccc2C(=O)O)cc1, the Activity [1] is reported as “inactive”, the IC50 [2] is reported as 270 nM and the Activity [3] is reported as 10 mg/kg.
In the case of CCCCc1nc(Cl)c(CO)n1Cc1ccc(-c2ccc(C(=O)O)cc2)cc1, the Activity [1] is reported as “inactive” and the Activity [3] is reported as greater than 10 mg/kg.
CCCCc1nc(Cl)c(COC)n1Cc1ccc(-c2ccccc2-c2nn[nH]n2)cc1 showed a pKa [5] of 6, an Activity [3] of 1 mg/kg and an Activity [4] of 3 mg/kg.
CCCCc1nc(Cl)c(CNC(=O)OCC)n1Cc1ccc(-c2ccccc2C(=O)O)cc1 gave an IC50 [2] of 200 nM, an Activity [3] of 10 mg/kg and an Activity [4] of 100 mg/kg.
With CCCCc1nc(Cl)c(C=O)n1Cc1ccc(-c2cccc(-c3nn[nH]n3)c2)cc1 the IC50 [2] was greater than 1000 nM, the Activity [3] was greater than 10 mg/kg and the Activity [4] was 30 mg/kg.
With CCCCc1nc(Br)c(CO)n1Cc1ccc(-c2ccccc2-c2nn[nH]n2)cc1 the Activity [3] was 0.3 mg/kg and the Activity [4] was 3 mg/kg.
CCCCc1nc(Cl)c(CO)n1Cc1ccc(-c2ccccc2NS(=O)(=O)C(F)(F)F)cc1 showed a pKa [5] of 4.5, an Activity [3] of 10 mg/kg and an Activity [4] of 100 mg/kg.
Compound CCCCc1nc(Cl)c(CNC(=O)OC23C[C@H]4C[C@@H](C2)C[C@@H](C3)C4)n1Cc1ccc(-c2ccccc2C(=O)O)cc1 has an IC50 [2] of 600 nM, an Activity [3] of 3 mg/kg and an Activity [4] of 30 mg/kg.
For CCCCc1nc(Cl)c(C=O)n1Cc1ccc(-c2ccccc2-c2[nH]nnc2F)cc1, the Activity [1] was “inactive”, the IC50 [2] was 13000 nM and the Activity [3] was greater than 10 mg/kg.
In the case of CCCCc1nc(Cl)c(CNC(=O)NC(C)c2cccc3ccccc23)n1Cc1ccc(-c2ccccc2C(=O)O)cc1 (stereo unspecified), the Activity [1] is reported as “inactive”, the IC50 [2] is reported as 700 nM and the Activity [3] is reported as greater than 10 mg/kg.
In the case of CCCCc1nc(Cl)c(C(O)c2ccccc2)n1Cc1ccc(-c2ccccc2-c2nn[nH]n2)cc1 (stereo unspecified), the IC50 [2] is reported as 410 nM, the Activity [3] is reported as 3 mg/kg and the Activity [4] is reported as greater than 30 mg/kg.
